Reference: PubChem BioAssay
Inconclusive results are not listed.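 Rule for the calls, unless noted: active = RAM network inhibition above 8.4% in each of two replicates, 3 SD over the compound average; inconclusive = above 8.4% inhibition in only one replicate; inactive = 8.4% inhibition or less in each replicate.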

What was measured:
[1] = S. cerevisiae growth inhibition in permissive medium (OD615), pilot counter-assay for S. cerevisiae lifespan shortening project, permissive growth control (AID 705;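 active = growth inhibition above 25% in both replicates, a cutoff set 3 SD above the mean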); details: OD615, 24 h, at 10 µM, active compounds read high
In short: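 System: engineered DeaD yeast; Medium: permissive raffinose/galactose medium; Compound dosing: 10 µM single dose, 0.25% DMSO; Incubation: 4 h cell pre-growth, 24 h exposure at 30 °C; Technique: OD at 615 nm; Evaluation: growth inhibition from lowered OD615 after 24 h.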

[2] = S. cerevisiae growth inhibition in restrictive medium, OD615, pilot screen, restrictive growth control, yeast lifespan reduction project (AID 706;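 active = growth inhibition above a set limit, 3 SD over mean compound inhibition, in both replicates, cut at about 43% in these data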;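 note: modified DeaD lifespan yeast strain shifted to restrictive glucose medium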); details: OD615, 48 h, at 10 µM, active compounds read high
In short: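 Material: modified S. cerevisiae; buffer or medium: CSMM-D glucose medium; doses: one concentration, 10 µM final, 0.25% DMSO; incubation: 48 h compound exposure at 30 °C; detection: optical density at 615 nm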

[3] = doxorubicin toxicity protection in MRP-1 cells – H69AR cells, CellTiter-Glo, duplicate, MRP-1 activator project, pilot screen (AID 807;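 active = viability increase at or above a cutoff of the median across tested compounds plus 3 SD, cut at about 8.5% in these data, passing the limit was not always enough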;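 note: compound pretreatment 18-22 h then 72 h combined with doxorubicin; 0% = doxorubicin alone and 100% = vehicle without doxorubicin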); details: H69AR viability with doxorubicin, CellTiter-Glo luminescence; at 10 µM; active compounds read high
[4] = viability of HCT116 without oncogenic beta-catenin – human colon tumor cells, pilot screen (AID 823;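 active = cell viability at or below a set limit in both duplicate runs, the limit being the all-compound median minus 4 SD, cut at about 23% in these data, passing the limit was not always enough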;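 note: 0% = wells killed by 20 µM Hyamine and 100% = untreated DMSO cell wells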); details: HCT116 beta-catenin knockout viability, CellTiter-Glo, 60 h; at 10 µM; active compounds read low
[5] = viability of PTEN-null HCT116 cells – cell-based, HCT116 clonal line, CellTiter-Glo, pilot screen (AID 824;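 active = viability at or below 27.92% in each of two runs, the all-compound median minus 4 SD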;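 note: 0% = 20 µM Hyamine control and 100% = vehicle cell control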); details: HCT116 PTEN-deleted viability, 60 h, at 10 µM, active compounds read low
[6] = RAM pathway blockade in budding yeast – dse1pr::URA3 reporter, 5-FOA selection, pilot screen (AID 869;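 active = inhibition over a set limit, the all-compound mean plus 3 SD, in both replicate runs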;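 note: 0% = DMSO wells with no growth and 100% = 10 µM 1-NA-PP1 with full growth; RAM network block rescues cells from 5-FOA so hits raise OD615 growth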); details: S. cerevisiae dse1pr::URA3 5-FOA growth, OD615, 2 d; at 10 µM; active compounds read high; strain carries analog-sensitive mutant Cbk1 kinase
[7] = RAM signaling pathway blockade in yeast – S. cerevisiae, Pdr1DBD-CYC8 efflux-inhibited sensitized strain, primary screen (AID 1298);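 note: 0% = DMSO untreated cells without growth and 100% = 10 µM 1-NA-PP1 full growth; higher means more yeast growth rescued from 5-FOA killing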; details: S. cerevisiae cbk1-as DSE1-URA3 strain, 5-FOA growth OD615, 2 d; at 50 µM; active compounds read high

C=CCn1cnc2scc(-c3ccccc3)c2c1=O
inactive: growth inhibition [1] 2.71% | growth inhibition [2] 10.9% | viability increase [3] -1.68% | viability [4] 93.6% | viability [5] 84.2% | inhibition [6] 2.52% | RAM network inhibition [7] 0.21%

CCOC(=O)CSc1nnc(Cn2c(=O)sc3ccccc32)n1-c1ccccc1C
inactive: growth inhibition [1] -8.34% | growth inhibition [2] -6.71% | viability increase [3] -1.07% | viability [4] 96.2% | viability [5] 96% | inhibition [6] 2.26% | RAM network inhibition [7] 2.24%

CCOC(=O)C(C)Sc1nnc(Cc2cc(=O)[nH]c(=O)[nH]2)n1-c1cccc(OC)c1 (configuration not stated)
inactive: growth inhibition [1] -8.94% | growth inhibition [2] -10% | viability increase [3] 0.04% | viability [4] 101% | viability [5] 96.9% | inhibition [6] 0.395% | RAM network inhibition [7] -1.47%

COc1ccc(S(=O)(=O)N2CCN(c3c(C)cccc3C)CC2)cc1OC
inactive: growth inhibition [1] -1.27% | growth inhibition [2] -7.95% | viability increase [3] -1% | viability [4] 78.2% | viability [5] 74.4% | inhibition [6] 0.435% | RAM network inhibition [7] 10.8%

CCOC(=O)C1CCN(S(=O)(=O)c2ccc(OCC)cc2)CC1
inactive: growth inhibition [1] -6.07% | growth inhibition [2] -13.5% | viability increase [3] -2.24% | viability [4] 92% | viability [5] 94.4% | inhibition [6] 0.575% | RAM network inhibition [7] 6.62%

Cn1c(=O)oc2cc(S(=O)(=O)N3CCc4ccccc4C3)ccc21
inactive: growth inhibition [1] -14.7% | growth inhibition [2] -5.15% | viability increase [3] -2.36% | viability [4] 99.2% | viability [5] 91.9% | inhibition [6] 2.58% | RAM network inhibition [7] 5.77%

CC(=O)c1coc2ccc(OCCN3CCCCC3)cc12
inactive: growth inhibition [1] -8.68% | growth inhibition [2] -18.4% | viability increase [3] -3.83% | viability [4] 85.2% | viability [5] 85.8% | inhibition [6] 0.64% | RAM network inhibition [7] 2.59%

CC(C)(C)c1ccc(NC(=O)NCc2ccco2)cc1
inactive: growth inhibition [1] -8.65% | growth inhibition [2] 2.62% | viability increase [3] -5% | viability [4] 63.8% | viability [5] 64.5% | inhibition [6] 1.23% | RAM network inhibition [7] -0.31%

N#CC(c1nc2ccccc2nc1N1CCCC1)S(=O)(=O)c1ccccc1 (configuration not stated)
inactive: growth inhibition [1] -17.2% | growth inhibition [2] -3.85% | viability increase [3] -4.56% | viability [4] 81.9% | viability [5] 84.5% | inhibition [6] 0.815% | RAM network inhibition [7] 5.73%

Cn1cnnc1SCc1ccc(C#N)cc1Cl
inactive: growth inhibition [1] -9.5% | growth inhibition [2] -15.1% | viability increase [3] 0.63% | viability [4] 99.7% | viability [5] 97.8% | inhibition [6] 0.175% | RAM network inhibition [7] 4.52%

Cc1onc(-c2ccccc2Cl)c1C(=O)NC1CCS(=O)(=O)C1 (configuration not stated)
inactive: growth inhibition [1] -10% | growth inhibition [2] 1.32% | viability increase [3] 1.32% | viability [4] 103% | viability [5] 106% | inhibition [6] 2.96% | RAM network inhibition [7] 3.02%

CCOc1ccccc1N1C(=O)CC(Nc2ccc(N3CCOCC3)cc2)C1=O (configuration not stated)
inactive: growth inhibition [1] -0.205% | growth inhibition [2] 7.53% | viability increase [3] -2.65% | viability [4] 101% | viability [5] 101% | inhibition [6] 1.6% | RAM network inhibition [7] 5.11%

COc1ccc(OC)c(C(C)NC(=O)c2ccco2)c1 (configuration not stated)
inactive: growth inhibition [1] -6.2% | growth inhibition [2] 2.66% | viability increase [3] -5.99% | viability [4] 40.8% | viability [5] 35.4% | inhibition [6] 0.005% | RAM network inhibition [7] 0.72%

CCC(Sc1nc(=O)cc(N)n1CCc1ccccc1)C(=O)Nc1cc(C)on1 (configuration not stated)
inactive: growth inhibition [1] -3.68% | growth inhibition [2] -7.75% | viability increase [3] -1.78% | viability [4] 104% | viability [5] 95.7% | inhibition [6] 1.33% | RAM network inhibition [7] 6.71%

CCC1Oc2ccc(C)cc2N(CC(=O)N2CCN(c3ccc(F)cc3)CC2)C1=O (configuration not stated)
inactive: growth inhibition [1] 5.46% | growth inhibition [2] 11.1% | viability increase [3] -3.35% | viability [4] 90% | viability [5] 83.5% | inhibition [6] -0.495% | RAM network inhibition [7] -0.06%

Cc1cc(C)c(NC(=O)CSc2nnc(-c3ccncc3)n2Cc2ccco2)c(Cl)c1
inactive: growth inhibition [1] 6.26% | growth inhibition [2] 12.8% | viability increase [3] -0.79% | viability [4] 98% | viability [5] 93.1% | inhibition [6] 1.79% | RAM network inhibition [7] 6.08%

COc1ccc(N2CCN(C(=O)c3ccc(CNc4c(N5CCOCC5)c(=O)c4=O)cc3)CC2)cc1
inactive: growth inhibition [1] 5.2% | growth inhibition [2] 8.53% | viability increase [3] -3.13% | viability [4] 96.2% | viability [5] 98.5% | inhibition [6] -0.255% | RAM network inhibition [7] -1.5%

COc1ccc(N=C2SC(C(=O)O)CC(=O)N2C)cc1 (configuration not stated)
inactive: growth inhibition [1] -5.94% | growth inhibition [2] 7.82% | viability increase [3] -0.87% | viability [4] 98.1% | viability [5] 101% | inhibition [6] 0.35% | RAM network inhibition [7] 3.61%

Cc1cnc(NC(=O)c2ccc(-c3nc4ccccc4s3)o2)s1
inactive: growth inhibition [1] -7.12% | growth inhibition [2] 10.2% | viability increase [3] -3.16% | viability [4] 98.1% | viability [5] 96.3% | inhibition [6] 0.165% | RAM network inhibition [7] 0.78%

CC(=NCCc1ccccc1)C1=C(O)COC1=O
inactive: growth inhibition [1] 4.12% | growth inhibition [2] -6.99% | viability increase [3] -2.71% | viability [4] 98.2% | viability [5] 99.9% | inhibition [6] 0.87% | RAM network inhibition [7] 2.27%

CC(C)OC(=O)c1nnc(Cc2ccc(F)cc2)o1
inactive: growth inhibition [1] 4.28% | growth inhibition [2] 8.2% | viability increase [3] 2.12% | viability [4] 113% | viability [5] 107% | inhibition [6] 0.82% | RAM network inhibition [7] 7.85%

Cc1cccc(-c2nc(CS(=O)CC(=O)N3CCc4ccccc4C3)c(C)o2)c1 (configuration not stated)
inactive: growth inhibition [1] 0.13% | growth inhibition [2] 20.1% | viability increase [3] -4.54% | viability [4] 84.8% | viability [5] 88.8% | inhibition [6] 0.385% | RAM network inhibition [7] 3.23%

COc1ccc(NC(=O)CCCC2=NS(=O)(=O)c3ccccc3N2)cc1
inactive: growth inhibition [1] -8.46% | growth inhibition [2] -7.47% | viability increase [3] -3.01% | viability [4] 103% | viability [5] 99.3% | inhibition [6] 1.23% | RAM network inhibition [7] 3.11%

COCCn1c(SCCN2CCOCC2)nc2c1c(=O)[nH]c(=O)n2C
inactive: growth inhibition [1] -0.205% | growth inhibition [2] -4.84% | viability increase [3] 0.95% | viability [4] 104% | viability [5] 101% | inhibition [6] 1.45% | RAM network inhibition [7] 5.47%

COc1cc(C(=O)Nc2ccc(N(C)C)cc2)cc(OC)c1OC
inactive: growth inhibition [1] -13.9% | growth inhibition [2] -11.7% | viability increase [3] -5.23% | viability [4] 82.2% | viability [5] 82.9% | inhibition [6] 1.14% | RAM network inhibition [7] 2.49%

CCOC(=O)COc1ccc2cc(C(=O)OCC)c(=O)oc2c1
inactive: growth inhibition [1] -4.38% | growth inhibition [2] -13.8% | viability increase [3] -0.91% | viability [4] 103% | viability [5] 96.2% | inhibition [6] 1.7% | RAM network inhibition [7] 2%

CCOC(=O)C1=C(Nc2cccc(Cl)c2)OCC1=O
inactive: growth inhibition [1] -17.9% | growth inhibition [2] 3.65% | viability increase [3] -1.85% | viability [4] 102% | viability [5] 99% | inhibition [6] 2.21% | RAM network inhibition [7] 4.51%

O=C(Cc1cccs1)Nc1nnc(-c2ccncc2)s1
inactive: growth inhibition [1] -0.91% | growth inhibition [2] 3.21% | viability increase [3] 2.53% | viability [4] 108% | viability [5] 98.8% | inhibition [6] 0.38% | RAM network inhibition [7] 0.83%

Cc1ccc(S(=O)(=O)/N=C/c2ccco2)cc1
inactive: growth inhibition [1] -11.7% | growth inhibition [2] -12.3% | viability increase [3] -1.73% | viability [4] 105% | viability [5] 100% | inhibition [6] 0.625% | RAM network inhibition [7] 6.25%

COCC(=O)Nc1cc(C)c2c(=O)oc3ccccc3c2n1
inactive: growth inhibition [1] 1.37% | growth inhibition [2] 5.79% | viability increase [3] -1.64% | viability [4] 96% | viability [5] 94% | inhibition [6] -0.92% | RAM network inhibition [7] 2.67%

O=C(C1CC(=O)N(C2CCCC2)C1)N1CCN(c2ccc(F)cc2)CC1 (configuration not stated)
inactive: growth inhibition [1] -1.42% | growth inhibition [2] 1.6% | viability increase [3] 0.11% | viability [4] 94.3% | viability [5] 95.2% | inhibition [6] 1.39% | RAM network inhibition [7] 2.53%

COc1ccc(-c2ccc(=O)n(CC(=O)N3CCN(c4ccccc4OC)CC3)n2)cc1
inactive: growth inhibition [1] -4.48% | growth inhibition [2] 12% | viability increase [3] 2.33% | viability [4] 89.7% | viability [5] 92.9% | inhibition [6] 1.15% | RAM network inhibition [7] 7.61%

CCOC(=O)N1CCC(N2Cc3cccc(C(=O)NCc4ccccn4)c3C2=O)CC1
inactive: growth inhibition [1] -4.83% | growth inhibition [2] 8.18% | viability increase [3] -5.24% | viability [4] 99.8% | viability [5] 102% | inhibition [6] 2.19% | RAM network inhibition [7] -1.14%

COc1cc(C(=O)Nc2nnc(C)s2)cc(OC)c1OC
inactive: growth inhibition [1] -12.2% | growth inhibition [2] -5.23% | viability increase [3] -2% | viability [4] 95.2% | viability [5] 82.3% | inhibition [6] 2.54% | RAM network inhibition [7] 2.16%

O=C(Cn1cc(C(=O)c2cccs2)c2ccccc21)NCc1ccc2c(c1)OCO2
inactive: growth inhibition [1] -5.79% | growth inhibition [2] -15.1% | viability increase [3] -2.32% | viability [4] 94.6% | viability [5] 86.4% | inhibition [6] 1.08% | RAM network inhibition [7] 2.74%

N#CC1=C(c2ccccc2)N=P(N2CCOCC2)(N2CCOCC2)N=C1N1CCOCC1
inactive: growth inhibition [1] -6.26% | growth inhibition [2] -16.2% | viability increase [3] 0.57% | viability [4] 103% | viability [5] 107% | inhibition [6] 1.39% | RAM network inhibition [7] 0.33%
